Usually IC50 stands for the concentration that inhibits the measured activity by half.

Calls of active or inactive are those of the source. The calls are words filed in the database; no cut-off is given here. Bounds are passed on as bounds.

One data set concerns the target T1, Aryl hydrocarbon receptor (Danio rerio, UniProt Q9YGV3).
T1 sequence (Q9YGV3 whole entry): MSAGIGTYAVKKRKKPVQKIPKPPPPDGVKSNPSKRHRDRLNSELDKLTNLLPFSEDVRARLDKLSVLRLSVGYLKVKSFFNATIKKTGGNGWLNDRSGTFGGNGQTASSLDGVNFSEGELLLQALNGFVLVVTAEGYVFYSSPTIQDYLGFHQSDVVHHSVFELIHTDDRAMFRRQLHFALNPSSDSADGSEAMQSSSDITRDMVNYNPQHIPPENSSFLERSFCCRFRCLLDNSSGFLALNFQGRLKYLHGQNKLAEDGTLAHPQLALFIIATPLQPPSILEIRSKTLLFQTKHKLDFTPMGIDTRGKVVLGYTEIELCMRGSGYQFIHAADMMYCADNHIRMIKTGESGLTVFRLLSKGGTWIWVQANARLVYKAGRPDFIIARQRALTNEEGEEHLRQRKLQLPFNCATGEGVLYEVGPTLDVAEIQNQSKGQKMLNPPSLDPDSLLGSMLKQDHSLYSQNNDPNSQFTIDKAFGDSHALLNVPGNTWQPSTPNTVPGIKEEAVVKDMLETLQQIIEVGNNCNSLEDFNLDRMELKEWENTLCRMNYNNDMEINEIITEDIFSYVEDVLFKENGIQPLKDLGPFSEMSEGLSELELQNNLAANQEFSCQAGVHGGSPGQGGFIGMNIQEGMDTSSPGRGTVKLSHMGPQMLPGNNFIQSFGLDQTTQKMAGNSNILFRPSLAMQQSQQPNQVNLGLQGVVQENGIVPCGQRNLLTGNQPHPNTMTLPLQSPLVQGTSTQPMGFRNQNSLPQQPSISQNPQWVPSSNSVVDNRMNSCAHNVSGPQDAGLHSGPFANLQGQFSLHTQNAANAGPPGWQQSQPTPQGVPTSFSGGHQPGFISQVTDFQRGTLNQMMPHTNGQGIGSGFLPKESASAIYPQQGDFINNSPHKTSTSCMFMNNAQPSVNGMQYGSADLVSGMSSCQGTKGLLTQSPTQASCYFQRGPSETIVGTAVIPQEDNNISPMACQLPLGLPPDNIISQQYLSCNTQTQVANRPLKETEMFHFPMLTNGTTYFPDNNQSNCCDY
The data set is described as follows: Antagonist activity at aryl hydrocarbon receptor in 30 hrs post fertilized transgenic cyp1a:EGFP zebrafish embryo assessed as receptor transcriptional activity by measuring cyp1A-mediated EGFP expression at 5 uM measured after 48 hrs by fluorescence stereomicroscopic analysis.
Details: not given
In short, it runs like this: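 Screen format: 30 hpf Tg(cyp1a:nls-egfp) embryos, three per well in 200 µL E3 medium (pH 7.2) with 10 nM TCDD. Each compound was added singly at 5 µM in DMSO. Incubation 48 h, then EGFP scored by fluorescent stereomicroscopy.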
With `COc1ccccc1C(=O)/C=C/c1ccc(OC(F)(F)F)cc1`, the Activity result is reported as “Not Active”.
On the same count and under the same terms, the value for `COc1cc(O)c(C(=O)CC(=O)c2ccc(OC(C)C)cc2)c(OC)c1` was “Not Active”.
For `COc1ccccc1C(=O)C(C)(C)C(=O)c1ccc(OC(C)C)cc1`, the Activity entry was “Not Active”.
Still for that read-out and setting: next, `COc1ccccc1-c1cc(-c2ccc(OC(F)(F)F)cc2)[nH]n1`: “Not Active”; `COc1ccccc1-c1cc(-c2ccc(OC(C)C)cc2)[nH]n1`: “Not Active”; `COc1ccccc1C(=O)CC(=O)c1cccc(OC(F)(F)F)c1`: “Active”.
On the same count and under the same terms, next, `COc1ccccc1-c1cc(-c2ccc(OC(C)C)cc2)ncn1`: “Active”; `COc1ccccc1-c1cc(-c2ccc(OC(F)(F)F)cc2)no1`: “Not Active”.
On the same count and under the same terms, the value for `COc1ccc(C(=O)CC(=O)c2ccc(OC(F)(F)F)cc2)cc1` was “Not Active”; that for `COc1ccccc1C(=O)CC(=O)c1ccc(OCC(C)C)cc1` was “Not Active”; that for `CCOc1ccc(C(=O)CC(=O)c2ccccc2OC)cc1` was “Active”.
As to `COc1ccccc1C(=O)CC(=O)c1ccc(OCc2ccccc2)cc1`, the Activity result is recorded as “Not Active”.
Consider `COc1ccccc1-c1cc(-c2ccc(OC(C)C)cc2)no1`, for which the outcome was Active.
For `O=C(CC(=O)c1ccc(OC(F)(F)F)cc1)c1ccccc1`, the Activity result is reported as “Not Active”.
The same measure, in the same setting: next, `COc1ccc(C(=O)CC(=O)c2ccccc2OC)cc1`: “Not Active”; `COc1cccc(C(=O)CC(=O)c2ccc(OC(F)(F)F)cc2)c1`: “Active”.
The same measure, in the same setting: the value for `COc1cccc(OC)c1C(=O)CC(=O)c1ccc(OC(C)C)cc1` was “Not Active”; that for `CC(C)Oc1ccc(C(=O)CC(=O)c2ccccc2OC(F)(F)F)cc1` was “Not Active”.
The same measure, in the same setting: next, `COc1ccccc1C(=O)CC(=O)c1ccccc1`: “Not Active”.

For the next data set, the target named is T1, Aryl hydrocarbon receptor. The data set is described as follows: Antagonist activity at zebrafish AhR2 expressed in COS7 cells transfected with ARNT-1c, Cyp1a-firefly luciferase and pRL-TK Renilla luciferase plasmids assessed as inhibition of AhR transcriptional activity administered at 5 hrs post-transfection treated with TCDD at 1 hr post-compound treatment and measured for 10 sec after a 3 sec delay at 18 hrs post-TCDD challenge by dual luciferase reporter …. The data set is classed as cell-based.
Details: not given
Background: Reporter assays use an easily measured gene product as a stand-in for the process of interest.
As to `Cc1ccccc1/N=N/c1ccc(NC(=O)c2ccnn2C)c(C)c1`, the IC50 was found to be 98.1 nM.

System in the next data set: not listed separately
The data set is described as follows: Toxicity in 30 hrs post fertilized transgenic cyp1a:EGFP zebrafish embryo. The data set is classed as ADME, Danio rerio. The conditions noted are these: in vivo.
With `COc1ccccc1C(=O)/C=C/c1ccc(OC(F)(F)F)cc1`, the Activity entry is recorded as “Toxic”.
For the compound `COc1ccccc1-c1cc(-c2ccc(OC(F)(F)F)cc2)[nH]n1`, the Activity entry is reported as “Toxic”.
As for `COc1ccccc1-c1cc(-c2ccc(OC(C)C)cc2)[nH]n1`, the Activity entry is reported as “Toxic”.

The species named for the next data set is Homo sapiens. The data set can be described thus: Ex vivo expansion of human CD34-positive blood stem/progenitor cells assessed as increase in CD34+ cell population incubated for 5 weeks supplemented with fresh medium containing human recombinant thrombopoietin, stem cell factor, FLT-3 ligand and IL-3 by flow cytometry relative to control. Format: functional.
Details: not given
In short, it runs like this: (§1)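 Human cord blood CD34⁺ progenitors, 5 x 10⁴ cells in DXF expansion medium with supplement and cytokine mix (TPO, SCF, flt-3 ligand, IL-3), treated with compound at seeding. Cultured 5 weeks at 37°C, 5% CO2, density kept at 5 x 10⁵–2 x 10⁶ cells/ml. Cells stained with anti-CD34-APC plus CD45RA- or Lin-FITC and counted by flow cytometry; vehicle 0.01% DMSO.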
On the technique in general: Flow cytometry measures light scatter and fluorescence of single cells or particles in a stream.
Turning to `COc1ccccc1C(=O)/C=C/c1ccc(OC(C)C)cc1`, the fold change (FC) is greater than 4.

A further data set is filed under the species Homo sapiens. The data set is described as follows: Ex vivo expansion of human CD34-positive blood stem/progenitor cells assessed as CD34+ cell population incubated for 5 weeks supplemented with fresh medium containing human recombinant thrombopoietin, stem cell factor, FLT-3 ligand and IL-3 by flow cytometry. Format: functional.
Details: not given
In short, it runs like this:
as §1
`COc1ccccc1C(=O)CC(=O)c1ccc(OC(C)C)cc1`: the outcome was inactive.
On to `CCOc1ccccc1C(=O)CC(=O)c1ccc(OC(C)C)cc1`, for which the result was inactive.
Regarding `COc1ccccc1C(=O)CC(=O)c1ccc(OC(F)(F)F)cc1`, the outcome was inactive.
For `Cc1ccccc1/N=N/c1ccc(NC(=O)c2ccnn2C)c(C)c1`, the outcome was inactive.

The values above are taken from ChEMBL document CHEMBL4396922, “Identification of new aryl hydrocarbon receptor (AhR) antagonists using a zebrafish model” (Bioorg Med Chem, 2019).
